Assay type in all cases: functional
One experiment concerns Enterococcus faecalis. The experiment can be described thus: In vitro minimum inhibitory concentration against Enterococcus faecalis ATCC 29212. In outline: (§1)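 Agar dilution on Mueller–Hinton II agar; inoculum (1-5) × 10^5 CFU/mL; antibiotic concentrations 32–0.004 µg/mL; plates incubated 18 h at 35 °C in forced-air incubator. MIC taken as lowest concentration inhibiting growth of the test organism (tetracycline-sensitive and tetracycline-resistant strains).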

For experiment [1], the system named is Escherichia coli. The experiment can be described thus: In vitro minimum inhibitory concentration against Escherichia coli PRP-1 (tet A efflux). In outline: as §1
Experiment [2] concerns Escherichia coli. The experiment can be described thus: In vitro minimum inhibitory concentration against Escherichia coli UBMS 88-1 (tet B efflux). In outline: as §1
The subject of experiment [3] is Escherichia coli. Kind of experiment: In vitro minimum inhibitory concentration against Escherichia coli UBMS 90-4 (tet M ribosomal protection). In a few lines: as §1
Experiment [4] concerns Escherichia coli. The experiment can be described thus: In vitro minimum inhibitory concentration against Escherichia coli UBMS 90-5 (sensitive). In outline:
as §1

The subject of experiment [5] is Escherichia coli. Kind of experiment: In vitro minimum inhibitory concentration against Escherichia coli J3272 (tet C efflux). In outline:
as §1

Experiment [6] has as its system Escherichia coli. The experiment can be described thus: In vitro minimum inhibitory concentration against Escherichia coli J3272 (tet D efflux). In outline: as §1
The test system of experiment [7] is Staphylococcus aureus. The experiment can be described thus: In vitro minimum inhibitory concentration against Staphylococcus aureus UBMS 90-1 (tet M ribosomal protection). In a few lines:
as §1

In experiment [8] the test system is Staphylococcus aureus. The experiment can be described thus: In vitro minimum inhibitory concentration against Staphylococcus aureus UBMS 90-3 (sensitive). In outline: as §1
The subject of experiment [9] is Staphylococcus aureus. The experiment can be described thus: In vitro minimum inhibitory concentration against Staphylococcus aureus smith (sensitive). In a few lines: as §1
For experiment [10], the system named is Staphylococcus aureus. The experiment can be described thus: In vitro minimum inhibitory concentration against Staphylococcus aureus UBMS 88-7 (tet K efflux). In outline:
as §1

MIC data for 5 compounds are collected here from ChEMBL document CHEMBL1127493, “Glycylcyclines. 1. A new generation of potent antibacterial agents through modification of 9-aminotetracyclines” (1994).

SMILES strings stand for the structures.

By MIC is commonly meant the smallest concentration in the dilution series that meets the test's criterion for growth inhibition. A higher MIC goes with a less susceptible organism.

Regarding `CN(C)c1cc(N)c(O)c2c1CC1CC3[C@H](N(C)C)C(=O)C(C(N)=O)=C(O)[C@@]3(O)C(=O)C1=C2O.Cl` (stereo not given in full), the MIC with Enterococcus faecalis was 0.25 µg/mL; against Escherichia coli [1], 4 µg/mL; in the experiment on Escherichia coli [2] it was 32 µg/mL; with Escherichia coli [3], 8 µg/mL; in the experiment with Escherichia coli [4], 0.5 µg/mL; in the experiment on Escherichia coli [5], 16 µg/mL. Further, the MIC was found to be 8 µg/mL in the experiment with Escherichia coli [6]; 0.5 µg/mL in the experiment with Staphylococcus aureus [7]; 0.06 µg/mL against Staphylococcus aureus [8]; 0.06 µg/mL against Staphylococcus aureus [9]; 0.25 µg/mL in the experiment on Staphylococcus aureus [10].

As for `CN(C)c1cc(NC(=O)CN)c(O)c2c1CC1CC3[C@H](N(C)C)C(=O)C(C(N)=O)=C(O)[C@@]3(O)C(=O)C1=C2O.O=C(O)C(F)(F)F` (stereo not given in full), the MIC against Enterococcus faecalis stood at 0.25 µg/mL; with Escherichia coli [1], 32 µg/mL; against Escherichia coli [2] it was 2 µg/mL; against Escherichia coli [3], 1 µg/mL; in the experiment with Escherichia coli [4], 2 µg/mL; against Escherichia coli [5], 32 µg/mL. Further, the MIC against Escherichia coli [6] was 2 µg/mL; against Staphylococcus aureus [7], 2 µg/mL; in the experiment with Staphylococcus aureus [8], 0.5 µg/mL; with Staphylococcus aureus [9] it was 1 µg/mL; in the experiment on Staphylococcus aureus [10], over 32 µg/mL.

In the case of `CN(C)CC(=O)Nc1cc(I)c2c(c1O)C(=O)C1=C(O)[C@]3(O)C(O)=C(C(N)=O)C(=O)[C@@H](N(C)C)C3CC1C2.Cl` (stereo not given in full), the minimal inhibitory concentration (MIC) against Enterococcus faecalis worked out at 0.06 µg/mL; in the experiment with Escherichia coli [1], 8 µg/mL; with Escherichia coli [2], 1 µg/mL; in the experiment with Escherichia coli [3] it was 1 µg/mL; against Escherichia coli [4] it was 2 µg/mL; against Escherichia coli [5] it was 4 µg/mL. Moreover, the MIC came out at 0.5 µg/mL in the experiment on Escherichia coli [6]; 0.5 µg/mL against Staphylococcus aureus [7]; 0.12 µg/mL in the experiment with Staphylococcus aureus [8]; 0.25 µg/mL in the experiment with Staphylococcus aureus [9]; 4 µg/mL in the experiment on Staphylococcus aureus [10].

In the case of `CCN(CC)c1cc(NC(=O)CN(C)C)c(O)c2c1CC1CC3[C@H](N(C)C)C(=O)C(C(N)=O)=C(O)[C@@]3(O)C(=O)C1=C2O.Cl` (stereo not given in full), the MIC came to 0.25 µg/mL against Enterococcus faecalis; 4 µg/mL against Escherichia coli [1]; 1 µg/mL in the experiment on Escherichia coli [2]; 1 µg/mL in the experiment with Escherichia coli [3]; 1 µg/mL against Escherichia coli [4]; 4 µg/mL with Escherichia coli [5]. The MIC is 0.5 µg/mL against Escherichia coli [6]; 0.5 µg/mL against Staphylococcus aureus [7]; 0.5 µg/mL in the experiment on Staphylococcus aureus [8]; 0.5 µg/mL against Staphylococcus aureus [9]; 1 µg/mL against Staphylococcus aureus [10].

On to `CN(C)CC(=O)Nc1ccc2c(c1O)C(=O)C1=C(O)[C@]3(O)C(O)=C(C(N)=O)C(=O)[C@@H](N(C)C)C3CC1C2.Cl` (stereo not given in full), for which the MIC with Enterococcus faecalis came out at 0.03 µg/mL; in the experiment on Escherichia coli [1] it was 1 µg/mL; in the experiment on Escherichia coli [2], 0.25 µg/mL; with Escherichia coli [3], 0.12 µg/mL; against Escherichia coli [4], 0.12 µg/mL; against Escherichia coli [5], 0.5 µg/mL. For the same compound, the MIC came out at 0.12 µg/mL with Escherichia coli [6]; 0.12 µg/mL in the experiment with Staphylococcus aureus [7]; 0.06 µg/mL in the experiment on Staphylococcus aureus [8]; 0.12 µg/mL with Staphylococcus aureus [9]; 1 µg/mL with Staphylococcus aureus [10].
